Experimental data collected from several papers.
Lines come from different studies, so protocols differ.
Target: Serine/threonine-protein kinase WNK2 (WNK2, Homo sapiens, UniProt Q9Y3S1)

SMILES | read-out | mode | method | tested at | endpoint | result
Cc1cc(NC(=O)c2cccc3cc(-c4cccc5[nH]nc(N)c45)ccc23)ccc1F | enzyme activity | inhibitor | – | 0.1 µM | activity vs control | 98%
CC(=O)N1CCC(c2ccc(C(=O)NC(=N)N)cc2C(F)(F)F)CC1 | cell-free assay | – | competition with immobilised ligand | 1 µM | remaining binding | 98%
Cc1ccc(NC(=O)c2ccc(C)c(C(F)(F)F)c2)cc1C#Cc1nn(C2CCC(O)CC2)c2ncnc(N)c12 (stereo not shown) | cell-free assay | – | – | 10 µM | remaining signal | 105%
CCN(CC)c1ccc(C2=NNC(=O)CC2C)cc1[N+](=O)[O-] (stereo not shown) | enzyme activity | inhibitor | – | 10 µM | remaining activity | 104%
O=C1Nc2ccc(Cl)cc2C1=Cc1cc(Cl)c(O)c(Cl)c1 | cell-free assay | – | – | 0.5 µM | remaining signal | 115%
Cc1ccc(Nc2nccc(N(C)c3ccc4c(C)n(C)nc4c3)n2)cc1S(N)(=O)=O | enzyme activity | inhibitor | – | 0.3 µM | inhibition | 2%
CCCOc1ccc(OC)c(F)c1C(=O)c1ccc(C(=O)N[C@@H]2CNC[C@H]2NC(=O)c2ccc3[nH]ncc3c2)cc1 | enzyme activity | inhibitor | – | 10 µM | remaining activity | 92%
CC(C)(C)c1nc2c(s1)c1nc(N)ncc1c1ccc(NS(=O)(=O)c3c(F)cccc3F)c(F)c12 | enzyme activity | inhibitor | radiometric | 1 µM | remaining activity | 101%
O=C(N1CCS(=O)(=O)CC1)N1C[C@H](c2ccc(OC(F)(F)F)cc2)C[C@H](c2nc(C3CC3)no2)C1 | cell-free assay | – | competition with immobilised ligand | 1 µM | remaining binding | 73%
CNC(=O)c1cc(Oc2ccc(NC(=O)Nc3ccc(Cl)c(C(F)(F)F)c3)cc2)ccn1 | enzyme activity | inhibitor | – | 0.3 µM | inhibition | 1%
COCCOc1nc(-c2ccc(Cl)nc2)nc2c1CN(C(=O)c1ncn3ccccc13)CC2 | cell-free assay | – | competition with immobilised ligand | 0.1 µM | remaining binding | 100%
CN(CCCC(F)(F)F)c1nccc(-c2cnn3ncccc23)n1 | binding | – | – | 1 µM | remaining binding | 100%
Cc1sc(C(=O)NC2COC2)cc1-n1cc(NC(=O)Nc2c(F)cccc2Cl)cn1 | enzyme activity | inhibitor | – | 10 µM | remaining activity | 91.1%
CCCS(=O)(=O)Nc1ccc(F)c(C(=O)c2c[nH]c3ncc(-c4ccc(Cl)cc4)cc23)c1F | enzyme activity | inhibitor | – | 1 µM | inhibition | < 10%
CCN(CC)CCNC(=O)c1c(C)[nH]c(/C=C2\C(=O)Nc3ccc(F)cc32)c1C | enzyme activity | inhibitor | – | 0.3 µM | inhibition | 3%
O=C(O)[C@@H]1[C@@H](Cn2nnc3ccccc3c2=O)CC[C@H]1C(=O)c1ccc(OCCC2CCOCC2)cc1 | cell-free assay | – | competition with immobilised ligand | 1 µM | remaining binding | 82%
N#CCCc1ccc2c(c1)-c1[nH]c3ccc([N+](=O)[O-])cc3c1CC(=O)N2 | cell-free assay | – | – | 0.5 µM | remaining signal | 112%
CN([C@@H]1CCc2c(CC(=O)O)c3ccccc3n2C1)S(=O)(=O)c1ccc(F)cc1 | cell-free assay | – | competition with immobilised ligand | 1 µM | remaining binding | 92%
Cc1cnc(NC2CCOCC2)nc1-n1cnc(C(=O)NC(CN)c2cc(F)cc(Cl)c2)c1 (stereo not shown) | enzyme activity | inhibitor | radiometric | 1 µM | remaining activity | 85%
